Test: yeast TOR pathway reporter LAP4-GFP change – cell-based, cherry picks, flow cytometry, mother/daughter gates, confirmation (AID 2271);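 note: ratio of sample to DMSO plate mean so 100% equals DMSO level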
Conditions: S. cerevisiae LAP4-GFP strain, 3 h, measured here: daughter cell gate response, at 10 µM, stronger effect = higher value, 100 means same as DMSO control
Procedure, shortened: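 Material – Alexa Fluor 633-labelled Saccharomyces cerevisiae GFP-fusion strain, single-plex · Incubation – compound exposure 3 h at 30 °C, end-over-end rotation · Measured by – GFP by flow cytometry · Measure – median GFP fluorescence as percent of plate-mean DMSO wells · Control set – positive rapamycin (400 ng/mL), negative DMSO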

Going from CCCCCCNC(=O)c1c(O)c2cccc3c2n(c1=O)CCC3 to O=C(NCc1cccnc1)c1cnc2n(c1=O)CCS2, the GFP response relative to DMSO rises from 97.6% to 104%.

Going from Cc1ccc(N2CCN(C(=O)c3ccccc3)CC2)c(C)c1 to O=C(c1ccc(Cl)cc1)N1CCN(c2cccc3[nH]ccc23)CC1, the GFP response relative to DMSO rises from 94.4% to 107%.

First: COc1ccccc1-c1noc(CCC(=O)Nc2cccc(C)c2)n1
Second: O=C(Nc1cccc(O)c1)c1ccccc1
The GFP response relative to DMSO of the first is lower: 96.5% for the first, 97.6% for the second.

First: O=C(NC(=S)NNC(=O)c1ccc(Cl)cc1Cl)c1cccnc1
Second: COc1ccc(C(=O)NNC(=S)NC(=O)/C=C/c2cccs2)cc1
The GFP response relative to DMSO of the first is lower: 96.6% for the first, 173% for the second.

Compared with CN1C(=O)c2cccc3c(Cl)ccc(c23)C1=O, COc1ccc(N2C(=O)C(Cl)=C(Nc3ccccc3O)C2=O)cc1 is lower in GFP response relative to DMSO: 107% for the first, 101% for the second.

First: Cc1nc2c(-c3ccc(F)cc3)c(C)nn2c(N2CCOCC2)c1C
Second: Cc1cc(NCCN2CCOCC2)n2ncc(-c3ccccc3)c2n1
The GFP response relative to DMSO of the first is lower: 96.5% for the first, 110% for the second.

Compared with CCOc1cc(-c2nc3cc(C)ccn3c2NCC2CCCO2)ccc1O (stereo not given), Cc1ccc(-c2nnc(NC(=O)c3ccc([N+](=O)[O-])o3)o2)c(C)c1 is higher in GFP response relative to DMSO: 91.3% for the first, 133% for the second.

First: CCOC(=O)CS(=O)(=O)c1nc(-c2ccccc2)cc(C(F)(F)F)n1
Second: CCc1ccc(NC(=O)c2nc(S(=O)(=O)Cc3ccccc3)ncc2Cl)cc1
The GFP response relative to DMSO of the first is higher: 192% for the first, 118% for the second.

First: C[n+]1ccc(/C=C/c2c[nH]c3ccc(F)cc23)cc1
Second: CC(C)CC[n+]1ccccc1/C=C/c1ccc(N(C)C)cc1
The GFP response relative to DMSO of the first is higher: 110% for the first, 108% for the second.

Compared with COc1cc(NC(=O)c2ccc(F)cc2)ccc1NC(=O)c1cc2ccccc2o1, COc1ccc(Br)cc1/C=C/C(=O)c1ccc(NC(C)=O)cc1 is lower in GFP response relative to DMSO: 96.6% for the first, 89.8% for the second.

Going from O=C(Nc1cc(Sc2ccccn2)cc([N+](=O)[O-])c1)c1cccc(F)c1 to C/C(=N\NC(=O)c1cccc(Br)c1)c1ccccn1, the GFP response relative to DMSO rises from 96% to 149%.

O=C1CC(SCCO)C(=O)N1c1ccc(Oc2ccccc2)cc1 (stereo not given) and O=C(O)Cc1ccc2ccc3ccccc3c2c1 are the same in GFP response relative to DMSO: 105% for the first, 105% for the second.

First: Cc1nn(C)c(C(=O)Sc2cccc(Cl)c2)c1[N+](=O)[O-]
Second: CCOC(=O)CSC1=NC(=O)/C(=C\c2ccc(Cl)cc2)S1
The GFP response relative to DMSO of the first is lower: 114% for the first, 150% for the second.

Going from CC(=O)N(\C=C/C=C/C=C1\Sc2ccccc2C1=O)c1ccccc1 to Cc1ccc(S(=O)(=O)N(Cc2ccccc2)Cc2ccco2)cc1, the GFP response relative to DMSO falls from 145% to 87.9%.

Going from N#C/C(=C\c1ccccn1)c1nc2ccccc2s1 to c1ccc2oc(SCc3nc4ccccc4s3)nc2c1, the GFP response relative to DMSO falls from 464% to 104%.

Compared with CS(=O)(=O)Nc1cccc(C2=NN(S(C)(=O)=O)C(c3ccc4c(c3)OCO4)C2)c1 (stereo not given), COc1ccc(C2CC(c3ccccc3)=NN2S(=O)(=O)c2ccccc2)c(OC)c1 (stereo not given) is higher in GFP response relative to DMSO: 99.2% for the first, 102% for the second.

Compared with O=C1c2ccsc2SCCN1Cc1c(F)cccc1Cl, Cc1ccc(CC2CC(=O)N(Cc3ccco3)C2=O)cc1 (stereo not given) is lower in GFP response relative to DMSO: 110% for the first, 97.2% for the second.

CS/C(N)=N/N=C/c1ccc2c(c1)OCO2 and COC(=O)c1ccc(/C=N/OCC(=O)NCCc2ccc(OC)c(OC)c2)cc1 are the same in GFP response relative to DMSO: 102% for the first, 102% for the second.

Compared with COCc1nnc(NC(=O)c2ccc(S(=O)(=O)N(C)C3CCCCC3)cc2)o1, COc1cccc(NC(=O)/C=C/c2ccc([N+](=O)[O-])cc2)c1 is lower in GFP response relative to DMSO: 102% for the first, 101% for the second.

FC(F)(F)c1cc(-c2cccs2)nc2cc(-c3cccs3)nn12 and CC1CN(c2nc3ccccn3c(=O)c2/C=C(\C#N)C(=O)N2CCOCC2)CC(C)O1 (stereo not given) are the same in GFP response relative to DMSO: 97.5% for the first, 97.5% for the second.

Source: PubChem BioAssay
